ChEMBL document CHEMBL2169769, “Synthesis and biological characterization of protease-activated prodrugs of doxazolidine” (J Med Chem, 2012)
Active and inactive are the calls of the source. The calls are words filed in the database; no cut-off is given here.

How the values were obtained:
MCF7 [1] = experiment: Cytotoxicity against human MCF7 cells incubated for 3 hrs measured after 3 to 4 hrs in absence of plasmin; assay type: functional, cell-based
MIA PaCa-2 [2] = experiment: Cytotoxicity against human MIAPaCa2 cells incubated for 3 hrs measured after 3 to 4 hrs in absence of plasmin; assay type: functional, cell-based
MIA PaCa-2 [3] = experiment: Cytotoxicity against human MIAPaCa2 cells incubated for 3 hrs measured after 3 to 4 hrs in presence of plasmin; assay type: functional, cell-based
[4] = Prodrug conversion assessed as release of active dozax in absence of plasmin at 50 uM pH 7.4 in PBS by RP-HPLC; assay type: ADME; details: buffer, pH 7.4, 50 µM
How it was run: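 Enzyme-free control: 50 µM prodrug in PBS at 37 °C over 24 h, RP-HPLC monitoring dox at 480 nm.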

MCF7 [5] = experiment: Cytotoxicity against human MCF7 cells incubated for 3 hrs measured after 3 to 4 hrs in presence of plasmin; assay type: functional, cell-based
[6] = Prodrug conversion assessed as release of human plasmin induced active dozax at 50 uM pH 7.4 in PBS by RP-HPLC; assay type: ADME; details: buffer, pH 7.4, 50 µM
How it was run: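 50 µM prodrug with 1.2 µg/mL human plasmin in PBS pH 7.4 at 37 °C. Samples taken over time, ethanol-quenched, analysed by RP-HPLC at 480 nm for prodrug and dox; repeated runs fit to single-exponential association model.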

[7] = test system: COc1cccc2c1C(=O)c1c(O)c3c(c(O)c1C2=O)C[C@@](O)(C(=O)CO)C[C@@H]3O[C@H]1C[C@H]2[C@H](OCN2C(=O)OCc2ccc(NC(=O)[C@H](CCCCN)NC(=O)[C@H](Cc3ccccc3)NC(=O)[C@@H](C)NC(=O)CNC(C)=O)cc2)[C@H](C)O1; experiment: Activity of human cathepsin B assessed as enzyme catalytic turnover for compound hydrolysis at 50 uM at pH 6.5 in PBS buffer containing 10 mM N-acetylcysteine by RP-HPLC
How it was run: (§1)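 Michaelis-Menten kinetics, substrate 10–400 µM at 37 °C. Plasmin: 0.2 U, PBS pH 7.4, 4 min. Cathepsin B: 0.08 U, PBS-NAC pH 6.5, 20 min. Quenched with equal volume ethanol, −20 °C ≥2 h, centrifuged, supernatant RP-HPLC at 480 nm. Rates (µM/min) fit by non-linear least squares; triplicates.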

[8] = test system: COc1cccc2c1C(=O)c1c(O)c3c(c(O)c1C2=O)C[C@@](O)(C(=O)CO)C[C@@H]3O[C@H]1C[C@H]2[C@H](OCN2C(=O)OCc2ccc(NC(=O)[C@H](CCCCN)NC(=O)[C@H](Cc3ccccc3)NC(=O)[C@@H](C)NC(=O)CNC(C)=O)cc2)[C@H](C)O1; experiment: Activity of human cathepsin B assessed as compound hydrolysis at 50 uM at pH 6.5 in PBS buffer containing 10 mM N-acetylcysteine by RP-HPLC; how it was run: as §1
[9] = substrate: COc1cccc2c1C(=O)c1c(O)c3c(c(O)c1C2=O)C[C@@](O)(C(=O)CO)C[C@@H]3O[C@H]1C[C@H]2[C@H](OCN2C(=O)OCc2ccc(NC(=O)[C@H](CCCCN)NC(=O)[C@H](Cc3ccccc3)NC(=O)[C@@H](C)NC(=O)CNC(C)=O)cc2)[C@H](C)O1; experiment: Activity of human plasmin assessed as enzyme catalytic turnover for compound hydrolysis at 50 uM at pH 7.4 in PBS buffer by RP-HPLC; how it was run: as §1
[10] = substrate: COc1cccc2c1C(=O)c1c(O)c3c(c(O)c1C2=O)C[C@@](O)(C(=O)CO)C[C@@H]3O[C@H]1C[C@H]2[C@H](OCN2C(=O)OCc2ccc(NC(=O)[C@H](CCCCN)NC(=O)[C@H](Cc3ccccc3)NC(=O)[C@@H](C)NC(=O)CNC(C)=O)cc2)[C@H](C)O1; experiment: Activity of human plasmin assessed as compound hydrolysis at 50 uM at pH 7.4 in PBS buffer by RP-HPLC; how it was run: as §1

COc1cccc2c1C(=O)c1c(O)c3c(c(O)c1C2=O)C[C@@](O)(C(=O)CO)C[C@@H]3O[C@H]1C[C@H](NC(=O)OCc2ccc(NC(=O)[C@H](CCCCN)NC(=O)[C@H](Cc3ccccc3)NC(=O)[C@@H](C)N)cc2)[C@H](O)[C@H](C)O1
IC50 (MCF7 [1]): < 1000 nM
pIC50 (MIA PaCa-2 [2]): inactive

COc1cccc2c1C(=O)c1c(O)c3c(c(O)c1C2=O)C[C@@](O)(C(=O)CO)C[C@@H]3O[C@H]1C[C@H]2[C@H](OCN2C(=O)OCc2ccc(NC(=O)[C@H](CCCCN)NC(=O)[C@H](Cc3ccccc3)NC(=O)[C@@H](C)N)cc2)[C@H](C)O1.O=P(O)(O)O
Activity (MIA PaCa-2 [3]): Active
Stability [4]: Stable
pIC50 (MCF7 [1]): Active
Activity (MCF7 [5]): Active
pIC50 (MIA PaCa-2 [2]): Active
Drug metabolism [6]: Active

Cathepsin B (Homo sapiens) (from UniProt P07858)
kcat [7]: 0.49 s⁻¹
Km [8]: 108 µM
Vmax [8]: 1.32 µM/min

B1: Plasminogen (Homo sapiens), P00747 (protein)
chain: MEHKEVVLLLLLFLKSGQGEPLDDYVNTQGASLFSVTKKQLGAGSIEECAAKCEEDEEFTCRAFQYHSKEQQCVIMAENRKSSIIIRMRDVVLFEKKVYLSECKTGNGKNYRGTMSKTKNGITCQKWSSTSPHRPRFSPATHPSEGLEENYCRNPDNDPQGPWCYTTDPEKRYDYCDILECEEECMHCSGENYDGKISKTMSGLECQAWDSQSPHAHGYIPSKFPNKNLKKNYCRNPDRELRPWCFTTDPNKRWELCDIPRCTTPPPSSGPTYQCLKGTGENYRGNVAVTVSGHTCQHWSAQTPHTHNRTPENFPCKNLDENYCRNPDGKRAPWCHTTNSQVRWEYCKIPSCDSSPVSTEQLAPTAPPELTPVVQDCYHGDGQSYRGTSSTTTTGKKCQSWSSMTPHRHQKTPENYPNAGLTMNYCRNPDADKGPWCFTTDPSVRWEYCNLKKCSGTEASVVAPPPVVLLPDVETPSEEDCMFGNGKGYRGKRATTVTGTPCQDWAAQEPHRHSIFTPETNPRAGLEKNYCRNPDGDVGGPWCYTTNPRKLYDYCDVPQCAAPSFDCGKPQVEPKKCPGRVVGGCVAHPHSWPWQVSLRTRFGMHFCGGTLISPEWVLTAAHCLEKSPRPSSYKVILGAHQEVNLEPHVQEIEVSRLFLEPTRKDIALLKLSSPAVITDKVIPACLPSPNYVVADRTECFITGWGETQGTFGAGLLKEAQLPVIENKVCNRYEFLNGRVQSTELCAGHLAGGTDSCQGDSGGPLVCFEKDKYILQGVTSWGLGCARPNKPGVYVRVSRFVTWIEGVMRNN
kcat [9]: 2.45 s⁻¹
Km [10]: 171 µM
Vmax [10]: 3.76 µM/min
